Measurements taken from ChEMBL document CHEMBL4689842, “EUbOPEN Chemogenomics Library wave 1” (2021).
Where “and” joins values, the source holds several entries; their conditions need not be identical. Identical values can stand only once.

Legend:
U2OS [1] = experiment: Incucyte cell viability with U2OS; assay type: toxicity, cell-based; conditions: human, 10 µM, compound concentration 10 uM; note: filed as whole numbers so only -1 and 0 and 1 occur
U2OS [2] = experiment: Multiplex assay against U2OS; assay type: toxicity, cell-based; conditions: human
Method in brief: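 On a CQ1 microscope at 37°C and 5% CO2, live cells were imaged after compound addition. They had been stained at seeding with Hoechst33342, BioTracker Green Microtubule Cytoskeleton Dye, MitoTracker Red and Annexin V Alexa Fluor 680. CellPathfinder machine-learning gating assigned cells to Hoechst high-intensity objects or normal cells, normal cells to healthy, pyknosed or fragmented nuclei, and pyknosed cells to mitotic or apoptotic. Tubulin, mitochondrial-mass and membrane-permeability phenotypes are per cents of healthy-nucleus cells.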

[3] = 12 h, 1 µM, compound concentration 1 uM, replicate 1
[4] = 12 h, 1 µM, compound concentration 1 uM, replicate 2
[5] = 12 h, 10 µM, compound concentration 10 uM, replicate 1
[6] = 12 h, 10 µM, compound concentration 10 uM, replicate 2
[7] = 24 h, 1 µM, compound concentration 1 uM, replicate 1
[8] = 24 h, 1 µM, compound concentration 1 uM, replicate 2
[9] = 24 h, 10 µM, compound concentration 10 uM, replicate 1
[10] = 24 h, 10 µM, compound concentration 10 uM, replicate 2
[11] = 48 h, 10 µM, compound concentration 10 uM, replicate 1
[12] = 48 h, 10 µM, compound concentration 10 uM, replicate 2

For `CC(C)Oc1ccc(C(=O)N[C@H](CNC(=O)CN(C)C)Cc2ccc(-c3cn4cccc([C@H](C)O)c4n3)cc2)cc1Cl` [GSK-923295A], the “Growth Rate” value (U2OS [1]; 0 h, replicate number 1, timepoint 0 hours) was 0, the “Growth Rate” value (U2OS [1]; 6 h, replicate number 1, timepoint 6 hours) was 0 and the “Growth Rate” value (U2OS [1]; 12 h, replicate number 1, timepoint 12 hours) was 0. For the same molecule, the “Growth Rate” value (U2OS [1]; 18 h, replicate number 1, timepoint 18 hours) was 0, the “Growth Rate” value (U2OS [1]; 24 h, replicate number 1, timepoint 24 hours) was 0 and the “Population Apoptotic (%)” value (U2OS [2]; [3]) was 27%. The “Population Fragmented Nuclei (%)” value (U2OS [2]; [3]) was 9%, the “Population Healthy Nuclei (%)” value (U2OS [2]; [3]) was 75% and the “Population Hoechst High Intensity Objects (%)” value (U2OS [2]; [3]) was 1%. The “Population Membrane Permeable-Phenotype (%)” value (U2OS [2]; [3]) was 33%, the “Population Mitochondria Different-Phenotype (%)” value (U2OS [2]; [3]) was 23% and the “Population Mitotic Cells (%)” value (U2OS [2]; [3]) was 72%. The “Population Normal (%)” value (U2OS [2]; [3]) was 98%, the “Population Pyknosed Nuclei (%)” value (U2OS [2]; [3]) was 15% and the “Population Tubulin-Different-Phenotype (%)” value (U2OS [2]; [3]) was 14%. For the same molecule, the “Total Cell Count” value (U2OS [2]; [3]) was 253, the “Population Apoptotic (%)” value (U2OS [2]; [4]) was 21% and the “Population Fragmented Nuclei (%)” value (U2OS [2]; [4]) was 11%. The “Population Healthy Nuclei (%)” value (U2OS [2]; [4]) was 66%, the “Population Hoechst High Intensity Objects (%)” value (U2OS [2]; [4]) was 11% and the “Population Membrane Permeable-Phenotype (%)” value (U2OS [2]; [4]) was 29%. The “Population Mitotic Cells (%)” value (U2OS [2]; [4]) was 78%, the “Population Normal (%)” value (U2OS [2]; [4]) was 88% and the “Population Pyknosed Nuclei (%)” value (U2OS [2]; [4]) was 22%. For the same molecule, the “Population Tubulin-Different-Phenotype (%)” value (U2OS [2]; [4]) was 19%, the “Total Cell Count” value (U2OS [2]; [4]) was 153 and the “Population Apoptotic (%)” value (U2OS [2]; [5]) was 48% and 53%. For the same molecule, the “Population Fragmented Nuclei (%)” value (U2OS [2]; [5]) was 9% and 14%, the “Population Healthy Nuclei (%)” value (U2OS [2]; [5]) was 75% and 62% and the “Population Hoechst High Intensity Objects (%)” value (U2OS [2]; [5]) was 3% and 11%. The “Population Membrane Permeable-Phenotype (%)” value (U2OS [2]; [5]) was 31% and 19%, the “Population Mitochondria Different-Phenotype (%)” value (U2OS [2]; [5]) was 37% and 93% and the “Population Mitotic Cells (%)” value (U2OS [2]; [5]) was 51% and 46%. The “Population Normal (%)” value (U2OS [2]; [5]) was 96% and 88%, the “Population Pyknosed Nuclei (%)” value (U2OS [2]; [5]) was 15% and 23% and the “Population Tubulin-Different-Phenotype (%)” value (U2OS [2]; [5]) was 98% and 97%. The “Total Cell Count” value (U2OS [2]; [5]) was 146 and 119, the “Population Apoptotic (%)” value (U2OS [2]; [6]) was 30% and 33% and the “Population Fragmented Nuclei (%)” value (U2OS [2]; [6]) was 32%. The “Population Healthy Nuclei (%)” value (U2OS [2]; [6]) was 73% and 51%, the “Population Hoechst High Intensity Objects (%)” value (U2OS [2]; [6]) was 2% and the “Population Membrane Permeable-Phenotype (%)” value (U2OS [2]; [6]) was 30% and 56%. The “Population Mitochondria Different-Phenotype (%)” value (U2OS [2]; [6]) was 89% and 67%, the “Population Mitotic Cells (%)” value (U2OS [2]; [6]) was 69% and 66% and the “Population Normal (%)” value (U2OS [2]; [6]) was 97%. The “Population Pyknosed Nuclei (%)” value (U2OS [2]; [6]) was 17% and 16%, the “Population Tubulin-Different-Phenotype (%)” value (U2OS [2]; [6]) was 100% and the “Total Cell Count” value (U2OS [2]; [6]) was 76 and 116. The “Population Apoptotic (%)” value (U2OS [2]; [7]) was 24%, the “Population Fragmented Nuclei (%)” value (U2OS [2]; [7]) was 18% and the “Population Healthy Nuclei (%)” value (U2OS [2]; [7]) was 61%. For the same molecule, the “Population Hoechst High Intensity Objects (%)” value (U2OS [2]; [7]) was 2%, the “Population Membrane Permeable-Phenotype (%)” value (U2OS [2]; [7]) was 28% and the “Population Mitochondria Different-Phenotype (%)” value (U2OS [2]; [7]) was 19%. For the same molecule, the “Population Mitotic Cells (%)” value (U2OS [2]; [7]) was 75%, the “Population Normal (%)” value (U2OS [2]; [7]) was 97% and the “Population Pyknosed Nuclei (%)” value (U2OS [2]; [7]) was 19%. The “Population Tubulin-Different-Phenotype (%)” value (U2OS [2]; [7]) was 13%, the “Total Cell Count” value (U2OS [2]; [7]) was 249 and the “Population Apoptotic (%)” value (U2OS [2]; [8]) was 29%. The “Population Fragmented Nuclei (%)” value (U2OS [2]; [8]) was 13%, the “Population Healthy Nuclei (%)” value (U2OS [2]; [8]) was 72% and the “Population Hoechst High Intensity Objects (%)” value (U2OS [2]; [8]) was 10%. For the same molecule, the “Population Membrane Permeable-Phenotype (%)” value (U2OS [2]; [8]) was 19%, the “Population Mitochondria Different-Phenotype (%)” value (U2OS [2]; [8]) was 22% and the “Population Mitotic Cells (%)” value (U2OS [2]; [8]) was 70%. The “Population Normal (%)” value (U2OS [2]; [8]) was 89%, the “Population Pyknosed Nuclei (%)” value (U2OS [2]; [8]) was 14% and the “Population Tubulin-Different-Phenotype (%)” value (U2OS [2]; [8]) was 15%. The “Total Cell Count” value (U2OS [2]; [8]) was 136, the “Population Apoptotic (%)” value (U2OS [2]; [9]) was 78% and 72% and the “Population Fragmented Nuclei (%)” value (U2OS [2]; [9]) was 12% and 17%. The “Population Healthy Nuclei (%)” value (U2OS [2]; [9]) was 56% and 61%, the “Population Hoechst High Intensity Objects (%)” value (U2OS [2]; [9]) was 4% and 9% and the “Population Membrane Permeable-Phenotype (%)” value (U2OS [2]; [9]) was 45% and 40%. For the same molecule, the “Population Mitochondria Different-Phenotype (%)” value (U2OS [2]; [9]) was 66% and 88%, the “Population Mitotic Cells (%)” value (U2OS [2]; [9]) was 21% and 27% and the “Population Normal (%)” value (U2OS [2]; [9]) was 95% and 90%. For the same molecule, the “Population Pyknosed Nuclei (%)” value (U2OS [2]; [9]) was 31% and 20%, the “Population Tubulin-Different-Phenotype (%)” value (U2OS [2]; [9]) was 97% and the “Total Cell Count” value (U2OS [2]; [9]) was 171 and 128. The “Population Apoptotic (%)” value (U2OS [2]; [10]) was 60% and 35%, the “Population Fragmented Nuclei (%)” value (U2OS [2]; [10]) was 33% and 11% and the “Population Healthy Nuclei (%)” value (U2OS [2]; [10]) was 33% and 64%. The “Population Hoechst High Intensity Objects (%)” value (U2OS [2]; [10]) was 6% and 2%, the “Population Membrane Permeable-Phenotype (%)” value (U2OS [2]; [10]) was 64% and 53% and the “Population Mitochondria Different-Phenotype (%)” value (U2OS [2]; [10]) was 75% and 96%. For the same molecule, the “Population Mitotic Cells (%)” value (U2OS [2]; [10]) was 39% and 65%, the “Population Normal (%)” value (U2OS [2]; [10]) was 93% and 97% and the “Population Pyknosed Nuclei (%)” value (U2OS [2]; [10]) was 33% and 24%. For the same molecule, the “Population Tubulin-Different-Phenotype (%)” value (U2OS [2]; [10]) was 100%, the “Total Cell Count” value (U2OS [2]; [10]) was 133 and 72 and the “Population Apoptotic (%)” value (U2OS [2]; [11]) was 66%. The “Population Fragmented Nuclei (%)” value (U2OS [2]; [11]) was 18%, the “Population Healthy Nuclei (%)” value (U2OS [2]; [11]) was 41% and the “Population Hoechst High Intensity Objects (%)” value (U2OS [2]; [11]) was 10%. The “Population Membrane Permeable-Phenotype (%)” value (U2OS [2]; [11]) was 49%, the “Population Mitochondria Different-Phenotype (%)” value (U2OS [2]; [11]) was 85% and the “Population Mitotic Cells (%)” value (U2OS [2]; [11]) was 33%. The “Population Normal (%)” value (U2OS [2]; [11]) was 89%, the “Population Pyknosed Nuclei (%)” value (U2OS [2]; [11]) was 40% and the “Population Tubulin-Different-Phenotype (%)” value (U2OS [2]; [11]) was 97%. For the same molecule, the “Total Cell Count” value (U2OS [2]; [11]) was 133, the “Population Apoptotic (%)” value (U2OS [2]; [12]) was 73% and the “Population Fragmented Nuclei (%)” value (U2OS [2]; [12]) was 9%. The “Population Healthy Nuclei (%)” value (U2OS [2]; [12]) was 43%, the “Population Hoechst High Intensity Objects (%)” value (U2OS [2]; [12]) was 7% and the “Population Membrane Permeable-Phenotype (%)” value (U2OS [2]; [12]) was 81%. For the same molecule, the “Population Mitochondria Different-Phenotype (%)” value (U2OS [2]; [12]) was 96%, the “Population Mitotic Cells (%)” value (U2OS [2]; [12]) was 26% and the “Population Normal (%)” value (U2OS [2]; [12]) was 92%. The “Population Pyknosed Nuclei (%)” value (U2OS [2]; [12]) was 46%, the “Population Tubulin-Different-Phenotype (%)” value (U2OS [2]; [12]) was 100% and the “Total Cell Count” value (U2OS [2]; [12]) was 86.
